Assay outcomes as filed in PubChem BioAssay.
p97 ATPase inh: inhibitors of human p97 ATPase, primary screen, biochemical; 220,000 tested, 0.42% active; recombinant p97 ATPase, Kinase-Glo ATP luminescence, 3 h; inhibition, % at 8 µM; AID 1481, 2009; Transitional endoplasmic reticulum ATPase (Homo sapiens), P55072; in the data active means inhibition above about 15%;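 further: 0% = DMSO vehicle and 100% = wells lacking enzyme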
Hck Nef HTS: inhibitors of Nef-activated human Hck kinase, primary screen, biochemical, Z-Lyte FRET, 384-well, Hck-YEEI; Tyrosine-protein kinase HCK (Homo sapiens), P08631; Recombinant Hck-YEEI plus Nef, Z-Lyte FRET kinase assay; inhibition, % at 20 µM; 220,000 tested, 0.68% active; AID 463187, 2010;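 active means Hck-Nef kinase inhibition above about 50%, limit read from the data; inactive means inhibition below that limit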;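 further: 0% = DMSO with Hck plus Nef and 100% = Hck alone without Nef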
RanGTP-Impb inh: inhibitors of RanGTP-importin-beta interaction, primary screen, biochemical, FRET, CFP-Ran, YFP-importin-beta, homogeneous; AID 2216, 2009; 300,000 tested, 1.1% active; inhibition, % (test concentration not listed); cell-free CFP-Ran/YFP-importin-beta FRET ratio;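 active means more than half of the replicate wells show a fall in the fluorescence ratio signal beyond about 16%, limit read from the data, passing the limit was not always enough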;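 further: 0% = DMSO wells and 100% = Ran loaded with GDP instead of GTP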
TbHK1 inh: Trypanosoma brucei hexokinase 1 inhibitors, primary screen, biochemical, G6PDH-coupled NADH absorbance, MLSCN library; inhibition, % at 10 µM; recombinant TbHK1, G6PDH-coupled NADH A340; 220,000 tested, 0.11% active; hexokinase 1 [Trypanosoma brucei];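 active means inhibition of 50% or more in the single-dose primary screen; inactive means inhibition below 50%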
Runt-SMMHC FRET: inhibitors of RUNX1 Runt–CBFb-SMMHC binding, primary screen, biochemical, FRET, Cerulean-Runt, Venus-CBFb-SMMHC, uHTS; AID 1434, 2008; 220,000 tested, 0.74% active; Runt-related transcription factor 1 (Homo sapiens) + Core-binding factor subunit beta …; Cerulean-Runt/Venus-CBFb-SMMHC FRET ratio 530/480, 1 h; inhibition, % at 20 µM;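 active means mean inhibition across duplicate retests at 20 µM reaching about 50%, limit read from the data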;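 further: 0% = DMSO wells and 100% = wells with excess untagged CBFb-SMMHC; inhibitors lower the FRET ratio by blocking Runt binding to CBFb-SMMHC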
Target sequence (Q01196 whole entry, looked up): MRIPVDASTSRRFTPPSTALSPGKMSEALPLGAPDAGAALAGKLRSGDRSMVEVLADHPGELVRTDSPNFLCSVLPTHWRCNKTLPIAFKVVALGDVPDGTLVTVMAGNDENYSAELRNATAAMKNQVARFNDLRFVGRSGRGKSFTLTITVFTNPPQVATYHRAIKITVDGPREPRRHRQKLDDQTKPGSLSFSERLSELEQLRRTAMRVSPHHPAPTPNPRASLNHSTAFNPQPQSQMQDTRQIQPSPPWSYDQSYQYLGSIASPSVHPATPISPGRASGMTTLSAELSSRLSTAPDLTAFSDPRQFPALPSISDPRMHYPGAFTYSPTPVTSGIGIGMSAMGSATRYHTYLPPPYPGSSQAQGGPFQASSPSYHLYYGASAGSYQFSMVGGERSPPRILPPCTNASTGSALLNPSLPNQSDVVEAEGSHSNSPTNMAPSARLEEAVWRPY
Target sequence (Q13951 whole entry, looked up): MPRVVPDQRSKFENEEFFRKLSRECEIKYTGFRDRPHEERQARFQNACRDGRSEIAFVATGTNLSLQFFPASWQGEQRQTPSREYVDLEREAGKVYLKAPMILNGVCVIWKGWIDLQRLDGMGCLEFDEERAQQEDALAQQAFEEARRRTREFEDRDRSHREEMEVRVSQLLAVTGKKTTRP
Runt-CBFb FRET: inhibitors of RUNX1 Runt–CBFb binding, primary screen, biochemical, FRET, Cerulean-Runt, Venus-CBFb, uHTS | inhibition, % at 20 µM | Cerulean-Runt/Venus-CBFb FRET ratio 530/480, 1 h | 220,000 tested, 0.46% active | Runt-related transcription factor 1 (Homo sapiens) + Core-binding factor subunit beta … | AID 1496, 2009;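 active means inhibition over about 50% at 20 µM in the single-dose screen, limit read from the data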;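 further: 0% = DMSO wells and 100% = excess unlabeled CBFb competitor control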
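test system = Cerulean-tagged RUNX1 Runt domain (FRET donor) fusion protein | reagent = Venus-CBFb binding partner, 100 nM | incubation = protein complex preformed 1 h, compound exposure 1 h, room temperature, dark | detection = FRET fluorescence | read-out basis = loss of energy transfer signal | controls = 5 µM unlabeled CBFb as full-inhibition high control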
The depositor's hits bear a star. An excerpt weighted towards active compounds, which were near 2.1% of everything screened.

How did COc1cccc2c1nc(C)c1cc(C)oc12 do in these assays?
p97 ATPase inh: -6; Hck Nef HTS: 0; RanGTP-Impb inh: 33*; TbHK1 inh: 0; Runt-SMMHC FRET: 3; Runt-CBFb FRET: -1

How did COCCCNC(=O)c1c(N)n(-c2ccc3c(c2)OCO3)c2nc3ccccc3nc12 do in these assays?
p97 ATPase inh: -3; Hck Nef HTS: 12; RanGTP-Impb inh: 5; TbHK1 inh: -16; Runt-SMMHC FRET: 9; Runt-CBFb FRET: 1

How did O=C(COc1ccc(Cl)cc1)Nc1nnc(C2=COCCO2)o1 do in these assays?
p97 ATPase inh: 3; Hck Nef HTS: 25; RanGTP-Impb inh: 6; TbHK1 inh: -3; Runt-SMMHC FRET: 1; Runt-CBFb FRET: -1

How did CCOC(=O)c1cc2c(=O)n3ccccc3nc2n(CCCOC)c1=NC(=O)c1ccncc1 do in these assays?
p97 ATPase inh: 3; Hck Nef HTS: 34; RanGTP-Impb inh: 0; TbHK1 inh: -11; Runt-SMMHC FRET: 92*; Runt-CBFb FRET: 65*

Results for Cc1ccc(O)c(C(=O)c2cnn(C(=O)COc3ccc(Cl)cc3)c2)c1 ?
p97 ATPase inh: 1; Hck Nef HTS: 13; RanGTP-Impb inh: 1; TbHK1 inh: -12; Runt-SMMHC FRET: 0; Runt-CBFb FRET: 3

How did O=[N+]([O-])c1ccc(Oc2cccc3cccnc23)c([N+](=O)[O-])c1 do in these assays?
p97 ATPase inh: 4; Hck Nef HTS: 15; RanGTP-Impb inh: -13; TbHK1 inh: -8; Runt-SMMHC FRET: -24; Runt-CBFb FRET: -1

What do the screens show for `NS(=O)(=O)c1ccc(CCNC(=O)CCCCCn2c(=S)[nH]c3ccc(Br)cc3c2=O)cc1`?
p97 ATPase inh: 1; Hck Nef HTS: 50*; RanGTP-Impb inh: -2; TbHK1 inh: 24; Runt-SMMHC FRET: -5; Runt-CBFb FRET: -4

What do the screens show for `Cc1ccc(C)c(N2CCN(C(=O)c3ccc4nc(-c5ccco5)c(-c5ccco5)nc4c3)CC2)c1`?
p97 ATPase inh: 5; Hck Nef HTS: 7; RanGTP-Impb inh: 52*; TbHK1 inh: -12; Runt-SMMHC FRET: -2; Runt-CBFb FRET: -3

How did Cc1ccccc1NCC(=O)N/N=C/C(Br)=C/c1ccccc1 do in these assays?
p97 ATPase inh: -1; Hck Nef HTS: 2; RanGTP-Impb inh: 3; TbHK1 inh: -14; Runt-SMMHC FRET: 0; Runt-CBFb FRET: 2

Results for CC(OC(=O)/C(C#N)=C/c1ccc(N(C)C)cc1)C(=O)N(C)c1ccccc1 (stereo unspecified) ?
RanGTP-Impb inh: 92*

How did Cc1oc(-c2ccccc2)[n+]([O-])c1C do in these assays?
p97 ATPase inh: -1; Hck Nef HTS: -1; RanGTP-Impb inh: -4; TbHK1 inh: -5; Runt-SMMHC FRET: 0; Runt-CBFb FRET: 1

What do the screens show for `Cc1ccc(S(=O)(=O)c2c(N)n(NC(=O)C3CC3)c3nc4ccccc4nc23)cc1`?
p97 ATPase inh: 5; Hck Nef HTS: 73*; RanGTP-Impb inh: 9; TbHK1 inh: -22; Runt-SMMHC FRET: 76*; Runt-CBFb FRET: 29

Results for CCCNC(=O)COC(=O)c1cccnc1Nc1ccccc1F ?
p97 ATPase inh: -4; Hck Nef HTS: 2; RanGTP-Impb inh: -3; TbHK1 inh: -10; Runt-SMMHC FRET: -1; Runt-CBFb FRET: 1

How did Cc1cccc(C(=O)N/N=C/c2coc3ccccc3c2=O)c1 do in these assays?
RanGTP-Impb inh: 0

How did CCn1cc(C2C(C(=O)Nc3cc(C)ccn3)=C(C)NC3=C2C(=O)CC(C)(C)C3)c(C)n1 (stereo unspecified) do in these assays?
p97 ATPase inh: 4; Hck Nef HTS: 28; RanGTP-Impb inh: 3; TbHK1 inh: -19; Runt-SMMHC FRET: 69*; Runt-CBFb FRET: 28

Results for N#CC(C#N)=C/C=C(\Nc1ccc(Cl)cc1)c1ccc(Cl)cc1 ?
p97 ATPase inh: 5; Hck Nef HTS: 16; RanGTP-Impb inh: 66*; TbHK1 inh: -37; Runt-SMMHC FRET: -2; Runt-CBFb FRET: 11

Results for CCOC(=O)c1cc2sc(C)cc2n1CC(=O)NCCc1ccccc1 ?
p97 ATPase inh: -4; Hck Nef HTS: -5; RanGTP-Impb inh: -4; TbHK1 inh: 2; Runt-SMMHC FRET: -6; Runt-CBFb FRET: -4

How did Cc1cccc2c1-c1sc(C(=O)Nc3nccs3)cc1CO2 do in these assays?
p97 ATPase inh: -3; Hck Nef HTS: 11; RanGTP-Impb inh: 22*; TbHK1 inh: -8; Runt-SMMHC FRET: 25; Runt-CBFb FRET: -20

How did CCNC(=O)CC1C(=O)N(CC)C(=S)N1NC(=O)c1cccnc1 (stereo unspecified) do in these assays?
p97 ATPase inh: 6; Hck Nef HTS: 19; RanGTP-Impb inh: 0; TbHK1 inh: -5; Runt-SMMHC FRET: -1; Runt-CBFb FRET: 0

How did CN(C)c1ccc(-c2ccc3c(=O)c4ccccc4n(C)c3c2)cn1 do in these assays?
RanGTP-Impb inh: 19*

How did CC(=O)c1sc(N/N=C\c2ccccc2O)nc1C do in these assays?
p97 ATPase inh: 0; Hck Nef HTS: 13; RanGTP-Impb inh: 38*; TbHK1 inh: -21

Results for CC(C)N1CCc2c(sc(NC(=O)c3nc4ccccc4s3)c2C(N)=O)C1 ?
p97 ATPase inh: 11; Hck Nef HTS: 24; RanGTP-Impb inh: 0; TbHK1 inh: -2; Runt-SMMHC FRET: 33; Runt-CBFb FRET: 9

What do the screens show for `Oc1ccc2ccccc2c1/C=N/c1nccs1`?
p97 ATPase inh: 7; Hck Nef HTS: -1; RanGTP-Impb inh: -4; TbHK1 inh: 5; Runt-SMMHC FRET: 5; Runt-CBFb FRET: 13

How did CC(=O)Nc1nn(C)c2nc3cc(C)ccc3cc12 do in these assays?
p97 ATPase inh: 8; Hck Nef HTS: 10; RanGTP-Impb inh: 9; TbHK1 inh: -13; Runt-SMMHC FRET: -8; Runt-CBFb FRET: -2

Results for CC1(C)CC(Nc2ccc(C(F)(F)F)cc2[N+](=O)[O-])CC(C)(C)N1 ?
p97 ATPase inh: 2; Hck Nef HTS: -15; TbHK1 inh: 3; Runt-SMMHC FRET: -5; Runt-CBFb FRET: -1

What do the screens show for `CCCCN(CCCC)c1nc2ccccc2nc1NS(=O)(=O)c1ccc(NC(C)=O)cc1`?
p97 ATPase inh: 1; Hck Nef HTS: 4; RanGTP-Impb inh: 3; TbHK1 inh: -22; Runt-SMMHC FRET: 70*; Runt-CBFb FRET: 20

How did C=CCN(CC(=O)NC1CCCC1)C(=O)C(=O)Nc1ccc2c(c1)OCCO2 do in these assays?
RanGTP-Impb inh: -2

How did COc1ccc2c(c1)CCc1c(C(=O)Nc3ccn(Cc4ccc(C)cc4)n3)noc1-2 do in these assays?
p97 ATPase inh: 0; Hck Nef HTS: 5; RanGTP-Impb inh: -5; TbHK1 inh: 4; Runt-SMMHC FRET: -4; Runt-CBFb FRET: -2

What do the screens show for `CCN(CC)c1ccc2c(C)c(Cl)c(=O)oc2c1`?
p97 ATPase inh: 0; Hck Nef HTS: active; RanGTP-Impb inh: 108*; TbHK1 inh: -2; Runt-SMMHC FRET: 91*; Runt-CBFb FRET: 20
